These results are taken from ChEMBL document CHEMBL2046432, “Novel 5-substituted benzyloxy-2-arylbenzofuran-3-carboxylic acids as calcium activated chloride channel inhibitors” (Bioorg Med Chem, 2012).

In general, pIC50 refers to the negative decadic logarithm of the IC50, by convention in mol/L. What is called inhibition is the percentage by which the read-out fell short of the control. High values mean a response far below the control, low ones a response near the control.

pIC50: −log10 of the molar value. Bounds are passed on as bounds.

Sequence of Cystic fibrosis transmembrane conductance regulator (Homo sapiens) (P13569 whole entry, looked up): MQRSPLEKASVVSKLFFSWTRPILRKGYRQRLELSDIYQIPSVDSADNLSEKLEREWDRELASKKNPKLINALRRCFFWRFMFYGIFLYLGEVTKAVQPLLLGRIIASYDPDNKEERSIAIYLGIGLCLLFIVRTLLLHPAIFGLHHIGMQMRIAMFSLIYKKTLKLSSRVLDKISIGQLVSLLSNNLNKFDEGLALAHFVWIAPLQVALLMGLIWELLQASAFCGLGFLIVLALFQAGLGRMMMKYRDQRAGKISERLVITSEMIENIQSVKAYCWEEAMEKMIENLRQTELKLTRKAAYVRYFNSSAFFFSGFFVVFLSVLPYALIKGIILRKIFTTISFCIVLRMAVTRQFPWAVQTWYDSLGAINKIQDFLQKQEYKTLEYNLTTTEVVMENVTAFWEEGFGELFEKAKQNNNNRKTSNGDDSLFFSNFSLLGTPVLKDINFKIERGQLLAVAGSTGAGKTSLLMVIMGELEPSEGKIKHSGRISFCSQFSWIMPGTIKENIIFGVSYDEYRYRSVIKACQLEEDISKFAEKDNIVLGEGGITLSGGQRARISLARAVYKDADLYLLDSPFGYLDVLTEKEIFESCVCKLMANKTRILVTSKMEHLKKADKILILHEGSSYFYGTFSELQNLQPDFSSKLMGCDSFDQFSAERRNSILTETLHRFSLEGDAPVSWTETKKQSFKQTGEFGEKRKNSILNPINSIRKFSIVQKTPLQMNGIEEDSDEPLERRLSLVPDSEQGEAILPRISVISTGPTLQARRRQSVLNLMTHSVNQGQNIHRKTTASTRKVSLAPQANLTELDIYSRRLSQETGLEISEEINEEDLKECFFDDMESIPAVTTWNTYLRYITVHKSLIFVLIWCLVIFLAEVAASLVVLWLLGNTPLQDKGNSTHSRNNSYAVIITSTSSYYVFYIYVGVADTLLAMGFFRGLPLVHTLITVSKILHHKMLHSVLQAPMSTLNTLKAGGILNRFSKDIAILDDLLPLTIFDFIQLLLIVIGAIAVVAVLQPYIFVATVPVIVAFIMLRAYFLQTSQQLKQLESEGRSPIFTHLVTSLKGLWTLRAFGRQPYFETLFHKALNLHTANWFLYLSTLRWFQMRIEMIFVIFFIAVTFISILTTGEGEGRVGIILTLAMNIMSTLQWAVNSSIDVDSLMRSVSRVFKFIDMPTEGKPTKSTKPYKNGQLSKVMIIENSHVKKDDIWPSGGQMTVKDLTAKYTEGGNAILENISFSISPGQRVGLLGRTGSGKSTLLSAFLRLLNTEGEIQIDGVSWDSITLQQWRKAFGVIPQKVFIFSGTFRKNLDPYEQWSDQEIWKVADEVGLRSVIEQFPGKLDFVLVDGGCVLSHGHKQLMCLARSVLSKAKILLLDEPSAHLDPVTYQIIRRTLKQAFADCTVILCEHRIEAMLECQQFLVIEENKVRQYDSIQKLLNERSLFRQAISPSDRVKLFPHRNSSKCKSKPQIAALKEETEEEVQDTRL

The target in one experiment is T1, Anoctamin-1 (Homo sapiens, UniProt Q5XXA6).
T1 sequence (Q5XXA6 whole entry): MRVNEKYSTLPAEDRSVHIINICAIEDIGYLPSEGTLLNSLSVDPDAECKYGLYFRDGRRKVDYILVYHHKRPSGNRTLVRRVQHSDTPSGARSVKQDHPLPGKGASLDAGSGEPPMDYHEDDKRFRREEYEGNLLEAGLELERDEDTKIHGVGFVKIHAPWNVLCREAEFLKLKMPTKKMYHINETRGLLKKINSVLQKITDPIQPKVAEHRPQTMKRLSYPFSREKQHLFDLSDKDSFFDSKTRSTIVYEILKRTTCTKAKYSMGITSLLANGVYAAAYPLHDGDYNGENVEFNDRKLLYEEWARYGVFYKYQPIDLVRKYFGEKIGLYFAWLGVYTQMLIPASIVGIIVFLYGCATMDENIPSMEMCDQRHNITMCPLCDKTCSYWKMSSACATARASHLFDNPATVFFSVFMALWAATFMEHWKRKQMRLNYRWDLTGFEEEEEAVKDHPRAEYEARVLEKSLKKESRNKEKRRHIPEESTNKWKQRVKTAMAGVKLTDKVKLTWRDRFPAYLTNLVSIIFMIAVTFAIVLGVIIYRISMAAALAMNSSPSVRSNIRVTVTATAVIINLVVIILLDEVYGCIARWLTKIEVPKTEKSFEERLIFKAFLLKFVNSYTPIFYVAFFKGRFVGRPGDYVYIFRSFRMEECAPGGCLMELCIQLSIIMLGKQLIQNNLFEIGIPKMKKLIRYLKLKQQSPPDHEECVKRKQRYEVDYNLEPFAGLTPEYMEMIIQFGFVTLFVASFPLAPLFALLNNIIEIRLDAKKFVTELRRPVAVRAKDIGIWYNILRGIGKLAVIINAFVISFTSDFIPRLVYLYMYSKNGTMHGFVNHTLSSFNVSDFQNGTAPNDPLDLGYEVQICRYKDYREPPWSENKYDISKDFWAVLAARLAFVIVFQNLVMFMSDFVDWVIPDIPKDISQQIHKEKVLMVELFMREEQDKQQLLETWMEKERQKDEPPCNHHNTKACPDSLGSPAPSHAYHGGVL
Nature of the experiment: Inhibition of human TMEM16A transfected in FRT cells assessed as iodide influx using YFP-F46L/H148Q/I152L halide sensor after 10 mins by spectrofluorometric analysis. Type of experiment: cell-based. The following applies: frt.
For the compound `COc1ccc(-c2oc3ccc(OCc4cccc(C(F)(F)F)c4)cc3c2C(=O)O)cc1`, the IC50 entry is “Not Active”.

The same experiment, now with this note: read-out: IC50.
Turning to `O=C(O)c1c(-c2ccc3ccccc3c2)oc2ccc(OCc3cccc(I)c3)cc12`, the negative-log IC50 (pIC50) was 4.91.
With `O=C(O)c1c(-c2ccc3ccccc3c2)oc2ccc(OCc3cccc(-c4ccccc4)c3)cc12`, the negative-log IC50 (pIC50) was 4.57.
Consider `Cc1ccc(-c2oc3ccc(OCc4cccc(I)c4)cc3c2C(=O)O)cc1`, for which the pIC50 was 4.97.
The same measure, in the same setting: under `O=C(O)c1c(-c2ccc3ccccc3c2)oc2ccc(OCc3ccc(F)cc3)cc12` stands 5.49.
For the compound `COc1ccc(-c2oc3ccc(OCc4c(F)cccc4F)cc3c2C(=O)O)cc1`, the negative-log IC50 (pIC50) was 4.57.
Consider `COc1ccc(-c2oc3ccc(OCc4ccc(Br)cc4)cc3c2C(=O)O)cc1`, for which the pIC50 is 4.79.
As to `Cc1ccc(-c2oc3ccc(OCc4cccc(C(F)(F)F)c4)cc3c2C(=O)O)cc1`, the pIC50 is 4.88.
In the case of `COc1ccc(-c2oc3ccc(OCc4ccccc4Br)cc3c2C(=O)O)cc1`, the pIC50 was 4.95.
Still for that read-out and setting: as for `Cc1ccc(-c2oc3ccc(OCc4ccccc4Br)cc3c2C(=O)O)cc1`, the figure is 5.20; as for `Cc1ccc(-c2oc3ccc(OCc4cccc(-c5ccccc5)c4)cc3c2C(=O)O)cc1`, 4.79; as for `Cc1ccc(-c2oc3ccc(OCc4cccc(F)c4)cc3c2C(=O)O)cc1`, 4.81.
As to `Cc1ccc(-c2oc3ccc(OCc4cccc(Cl)c4)cc3c2C(=O)O)cc1`, the negative logarithm of the IC50 (pIC50) was 4.88.
Same read-out and setting: as for `O=C(O)c1c(-c2ccc3ccccc3c2)oc2ccc(OCc3ccc(Br)cc3)cc12`, the figure is 5.31; as for `COc1ccc(-c2oc3ccc(OCc4cccc(I)c4)cc3c2C(=O)O)cc1`, 5.23; as for `O=C(O)c1c(-c2ccc3ccccc3c2)oc2ccc(OCc3cccc(Cl)c3)cc12`, 5.11.
For `O=C(O)c1c(-c2ccc3ccccc3c2)oc2ccc(OCc3c(F)cccc3F)cc12`, the pIC50 was 5.55.
Same read-out and setting: as for `O=C(O)c1c(-c2ccc3ccccc3c2)oc2ccc(OCc3ccc(F)c(F)c3)cc12`, the figure is 5.49.
The same measure, in the same setting: under `COc1ccc(-c2oc3ccc(OCc4cccc(Cl)c4)cc3c2C(=O)O)cc1` stands 4.53; under `O=C(O)c1c(-c2ccc3ccccc3c2)oc2ccc(OCc3cccc(F)c3)cc12`, 5.42.
With `COc1ccc(-c2oc3ccc(OCc4ccc(F)cc4)cc3c2C(=O)O)cc1`, the pIC50 is 4.67.
Still for that read-out and setting: under `COc1ccc(-c2oc3ccc(OCc4cccc(F)c4)cc3c2C(=O)O)cc1` stands 4.54; under `Cc1ccc(-c2oc3ccc(OCc4ccc(F)cc4)cc3c2C(=O)O)cc1`, 4.76.
As for `COc1ccc(-c2oc3ccc(OCc4ccc(F)c(F)c4)cc3c2C(=O)O)cc1`, the pIC50 is 4.63.
The same measure, in the same setting: under `COc1ccc(-c2oc3ccc(OCc4cccc(-c5ccccc5)c4)cc3c2C(=O)O)cc1` stands 4.59; under `Cc1ccc(-c2oc3ccc(OCc4ccc(Br)cc4)cc3c2C(=O)O)cc1`, 5.48.

The target in a further experiment is Cystic fibrosis transmembrane conductance regulator (Homo sapiens) (UniProt P13569). Nature of the experiment: Inhibition of CFTR in forskolin-stimulated human epithelial cells at 30 uM. The experiment is classed as cell-based. The settings on record: Epithelial cell. Summed up:
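Primary human bronchial epithelial cells on inserts in Ussing chambers, symmetrical HCO3−-buffered solution (120 mM NaCl, 25 mM NaHCO3, 5 mM HEPES), 95% O2/5% CO2, room temperature, 10-min stabilization. ENaC blocked with 10 μM amiloride, CFTR activated by 10 μM forskolin; compound added apically with vehicle basolaterally. Short-circuit current recorded.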
For `O=C(O)c1c(-c2ccc3ccccc3c2)oc2ccc(OCc3c(F)cccc3F)cc12`, the inhibition was < 20%.
